Measured values as given in ChEMBL document CHEMBL3414437, “Synthesis of CDDO-amino acid-nitric oxide donor trihybrids as potential antitumor agents against both drug-sensitive and drug-resistant colon cancer” (J Med Chem, 2015).
Calls of active or inactive are those of the source. No cut-off for these calls is given here.

Tests used:
[1] = test system: Mus musculus; assay: Toxicity in female ICR mouse assessed as body weight level at 2.38 x 10^3 umol/kg administered as single dose via oral gavage measured on day 14 post treatment (reference value: 19.5 +/- 0.85 g); type: organism-based; details: in vivo
[2] = test system: Mus musculus; assay: Toxicity in male ICR mouse assessed as body weight level at 2.38 x 10^3 umol/kg administered as single dose via oral gavage measured on day 7 post treatment (reference value: 19.8 +/- 0.92 g); type: organism-based; details: in vivo
[3] = test system: HCT-8; assay: Induction of apoptosis in human HCT8 cells incubated for 24 hrs by FITC-Annexin-V and propidium iodide staining based flow cytometry; type: functional, cell-based
[4] = Antitumor activity against FU-resistant human HCT8 cells xenografted in nude BALB/c mouse assessed as reduction in tumor weight at 17.8 umol/kg administered as via oral gavage daily for 21 days; type: functional; details: HCT-8, po, 504 h
In short: (§1)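 Male BALB/c nude mice, 6–8 weeks old, inoculated s.c. in the right flank with HCT-8/5-FU cells (2 × 10^6). Once tumors reached 180–200 mm3 (days 9–11), mice were randomized (n = 8) to daily oral gavage for 21 days in cremophor-EL/DMSO/PBS (1:1:8). Tumor volume = W2(L/2), caliper-measured every other day, blinded; tumors weighed at end.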

[5] = Toxicity in female ICR mouse assessed as mouse mortality at 2.38 x 10^3 umol/kg administered as single dose via oral gavage measured up to 14 days post treatment; type: organism-based; details: in vivo
In short: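 Female or male adult ICR mice, 10 per sex group, were randomised and given a single oral gavage dose of 2,000 mg/kg in cremophor-EL/DMSO/PBS (1:1:8). Total mortality was recorded over days 1–14, and body weight on days 0, 7 and 14 as mean ± SD.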

[6] = molecular target: Signal transducer and activator of transcription 3 (Homo sapiens) (UniProt P40763); assay: Inhibition of STAT3 protein phosphorylation in FU-resistant human HCT8 cells at 0.25 to 1 uM incubated for 24 hrs by Western blotting method; type: cell-based; details: HCT-8
Signal transducer and activator of transcription 3 (Homo sapiens), sequence (P40763 whole entry): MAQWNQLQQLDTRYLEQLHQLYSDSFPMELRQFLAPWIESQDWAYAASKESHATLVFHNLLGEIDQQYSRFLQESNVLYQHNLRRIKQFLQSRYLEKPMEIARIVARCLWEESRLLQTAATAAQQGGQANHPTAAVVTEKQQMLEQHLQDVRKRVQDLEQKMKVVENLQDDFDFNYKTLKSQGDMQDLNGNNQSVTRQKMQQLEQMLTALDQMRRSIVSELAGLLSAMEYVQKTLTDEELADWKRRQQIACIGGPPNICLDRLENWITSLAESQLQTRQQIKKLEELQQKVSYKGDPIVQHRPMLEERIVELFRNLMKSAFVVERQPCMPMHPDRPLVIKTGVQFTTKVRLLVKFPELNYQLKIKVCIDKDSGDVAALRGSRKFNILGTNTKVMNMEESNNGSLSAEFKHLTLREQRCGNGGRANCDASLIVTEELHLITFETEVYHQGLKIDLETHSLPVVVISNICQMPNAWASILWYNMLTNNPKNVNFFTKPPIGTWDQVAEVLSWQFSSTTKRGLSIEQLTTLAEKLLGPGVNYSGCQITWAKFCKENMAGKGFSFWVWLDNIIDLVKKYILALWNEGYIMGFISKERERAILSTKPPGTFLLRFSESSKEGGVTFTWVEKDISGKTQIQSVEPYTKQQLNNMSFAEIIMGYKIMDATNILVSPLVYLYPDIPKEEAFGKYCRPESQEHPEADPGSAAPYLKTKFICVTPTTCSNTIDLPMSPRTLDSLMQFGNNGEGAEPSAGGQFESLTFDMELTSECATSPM
In short: (§2)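 Cells (1 x 10^6) grown 24 h in 6 cm dishes, then exposed in duplicate for 24 h to 0.25, 0.5 or 1 µM compound, with or without PTIO. Lysates (20 µg/lane) were run on 7.5% SDS-PAGE, blotted to PVDF and blocked in 5% milk. HRP secondaries with ECL detection; bands quantified by densitometry against β-actin or GAPDH. Three separate experiments, mean ± SD.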

[7] = molecular target: Signal transducer and activator of transcription 3 (Homo sapiens) (UniProt P40763); assay: Inhibition of STAT3 protein phosphorylation in human HCT8 cells at 0.25 to 1 uM incubated for 24 hrs by Western blotting method; type: cell-based; details: HCT-8; in short: as §2
[8] = molecular target: ATP-dependent translocase ABCB1 (Homo sapiens, UniProt P08183); assay: Induction of nitrosylation of P-gp protein in FU-resistant human HCT8 cells at 0.25 to 1 uM incubated for 24 hrs by Western blotting method; type: cell-based; details: hct-8, 24 h
ATP-dependent translocase ABCB1, sequence (P08183 whole entry): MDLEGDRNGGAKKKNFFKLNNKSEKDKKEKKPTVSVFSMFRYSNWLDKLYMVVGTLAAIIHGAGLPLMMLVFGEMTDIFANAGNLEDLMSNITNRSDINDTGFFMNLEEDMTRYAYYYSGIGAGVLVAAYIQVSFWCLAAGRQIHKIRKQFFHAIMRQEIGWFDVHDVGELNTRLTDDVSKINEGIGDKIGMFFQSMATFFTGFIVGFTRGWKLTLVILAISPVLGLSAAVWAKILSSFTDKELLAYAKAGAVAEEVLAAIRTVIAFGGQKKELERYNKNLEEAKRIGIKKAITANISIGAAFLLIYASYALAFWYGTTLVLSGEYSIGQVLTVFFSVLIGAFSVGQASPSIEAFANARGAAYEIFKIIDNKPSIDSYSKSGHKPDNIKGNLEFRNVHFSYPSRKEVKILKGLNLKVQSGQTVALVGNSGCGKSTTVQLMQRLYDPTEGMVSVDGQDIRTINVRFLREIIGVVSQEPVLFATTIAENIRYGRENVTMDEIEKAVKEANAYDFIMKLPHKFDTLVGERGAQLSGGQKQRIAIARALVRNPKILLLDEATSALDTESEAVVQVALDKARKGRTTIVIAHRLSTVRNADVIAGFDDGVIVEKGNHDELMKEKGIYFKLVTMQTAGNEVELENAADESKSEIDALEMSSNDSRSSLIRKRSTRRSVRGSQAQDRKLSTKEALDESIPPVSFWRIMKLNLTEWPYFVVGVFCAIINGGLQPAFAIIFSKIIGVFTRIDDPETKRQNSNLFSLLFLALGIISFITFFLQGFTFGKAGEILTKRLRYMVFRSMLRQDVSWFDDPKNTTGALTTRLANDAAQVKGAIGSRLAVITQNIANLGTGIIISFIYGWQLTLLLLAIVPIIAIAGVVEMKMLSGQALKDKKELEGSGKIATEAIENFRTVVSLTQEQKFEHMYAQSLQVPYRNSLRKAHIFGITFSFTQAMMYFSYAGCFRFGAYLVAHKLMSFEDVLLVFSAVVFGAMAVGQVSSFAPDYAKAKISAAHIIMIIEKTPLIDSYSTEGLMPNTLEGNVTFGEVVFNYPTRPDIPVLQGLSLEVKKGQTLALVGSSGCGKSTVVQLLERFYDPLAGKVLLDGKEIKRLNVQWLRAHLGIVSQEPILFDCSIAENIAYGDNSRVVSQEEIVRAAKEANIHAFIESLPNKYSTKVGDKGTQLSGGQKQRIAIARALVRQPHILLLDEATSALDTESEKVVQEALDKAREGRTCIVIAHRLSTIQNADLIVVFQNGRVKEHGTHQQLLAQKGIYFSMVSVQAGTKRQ
In short: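 HCT-8/5-FU cells (1 × 10^6) treated in duplicate for 24 h with 0.25, 0.5 or 1 µM test compound or 1 µM reference, with or without PTIO. Lysates immunoprecipitated overnight at 4 °C with anti-nitrotyrosine antibody on protein G beads. Eluates blotted with specific anti-Pgp, anti-MRP1 or anti-BCRP antibodies and quantified by densitometry. Mean ± SD of three experiments.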

[9] = Antitumor activity against FU-resistant human HCT8 cells xenografted in nude BALB/c mouse assessed as reduction in tumor weight at 35.7 umol/kg administered as via oral gavage daily for 21 days; type: functional; details: HCT-8, po, 504 h; in short: as §1
[10] = test system: HCT-8; assay: Induction of nitric oxide release in 5-FU resistant human HCT8 cells at 100 uM incubated for 150 mins by Griess assay; type: functional, cell-based
In short: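 Cells (1 × 10^6/well) treated in triplicate with compound at 100 µM for 150 min. Lysates mixed with Griess reagent for 10 min at 37 °C and read at 540 nm. Nitrite quantified from a sodium nitrite standard curve; 0.4% DMSO-treated cells served as background. Mean ± SD of three experiments.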

[11] = test system: HCT-8; assay: Antiproliferative activity against 5-FU resistant human HCT8 cells assessed as inhibition of cell proliferation at 0.25 uM dosed 1 hr after NO scavenger carboxy-PTIO treatment and measured after 24 hrs by MTT assay; type: functional
[12] = test system: HCT-8; assay: Induction of nitric oxide release in human HCT8 cells at 150 uM incubated for 150 mins after 150 mins of pre-treatment with 0.75 uM to 192 uM pepT1 substrate Gly-Sar by Griess assay; type: functional, cell-based
In short: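 Cells pretreated with Gly-Sar (0.75–192 µM, nine levels) for 150 min, then given compound at 150 µM for 150 min. Intracellular nitrite in lysates measured with Griess reagent (10 min, 37 °C, 540 nm) against a sodium nitrite standard curve. Mean ± SD of three experiments.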

[13] = (§3) Antiproliferative activity against 5-FU resistant human HCT8 cells assessed as inhibition of cell proliferation at 1 uM after 72 hrs by MTT assay; type: functional; details: HCT-8, 72 h, read-out: GI
In short: (§4)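 Cells grown in DMEM with 10% FBS and exposed to compound at 1 µM for 72 h. Proliferation measured by MTT at 570 nm and expressed as % inhibition versus untreated cells. Mean ± SD of three independent experiments.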

[14] = test system: HCT-8; assay: Inhibition of P-gp protein expression in FU-resistant human HCT8 cells at 1 uM in presence of NO scavenger carboxy-PTIO incubated for 24 hrs by Western blotting method; type: functional, cell-based; in short: as §2
[15] = test system: HCT-8; assay: Inhibition of MRP1 protein expression in FU-resistant human HCT8 cells at 1 uM in presence of NO scavenger carboxy-PTIO incubated for 24 hrs by Western blotting method; type: functional, cell-based; in short: as §2
[16] = molecular target: Signal transducer and activator of transcription 3 (Homo sapiens) (UniProt P40763); assay: Inhibition of STAT3 protein phosphorylation in human HCT8 cells at 1 uM incubated for 24 hrs by Western blotting method; type: cell-based; details: HCT-8; in short: as §2
[17] = molecular target: Signal transducer and activator of transcription 3 (Homo sapiens) (UniProt P40763); assay: Inhibition of STAT3 protein phosphorylation in FU-resistant human HCT8 cells at 1 uM incubated for 24 hrs by Western blotting method; type: cell-based; details: HCT-8; in short: as §2
[18] = test system: HCT-8; assay: as §3; type: functional; in short: as §4
[19] = test system: HCT-8; assay: Inhibition of HIF-1alpha protein expression in FU-resistant human HCT8 cells at 1 uM incubated for 24 hrs by Western blotting method; type: functional, cell-based; in short: as §2
[20] = test system: Mus musculus; assay: Toxicity in nude BALB/c mouse xenografted with FU-resistant human HCT8 cells assessed as abnormal size changes in lung at 59.4 umol/kg administered as via oral gavage daily for 21 days; type: organism-based, HCT-8; details: in vivo, 504 h
In short: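 Male BALB/c nude mice aged 6-8 weeks, implanted s.c. in the right flank with HCT-8/5-FU cells (2 × 10^6). Once tumors reached 180-200 mm3 (days 9-11), randomized to daily gavage for 21 days in cremophor-EL/DMSO/PBS (1:1:8), 0.2 mL. At the end, liver, kidney, lung and heart checked for size, colour and weight. n = 8 per group.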

Row | inhibition [16] | inhibition [17] | SMILES | Activity [1] [g] | Activity [2] [g] | Activity [3] | inhibition in vivo at 17.8 µmol/kg [4] [%] | mortality at 336 h [5] [%] | inhibition [6] | inhibition [7] | Activity [8] | inhibition in vivo at 35.7 µmol/kg [9] [%] | Activity [10] | inhibition [11] | Activity [12] | inhibition of growth at 1 µM [13] [%] | inhibition [14] | inhibition [15] | growth inhibition (GI) [18] | inhibition [19] | Activity [20]
1 | – | – | CC1(C)CC[C@]2(C(=O)NCC(=O)OCC#CCOc3no[n+]([O-])c3S(=O)(=O)c3ccccc3)CC[C@]3(C)[C@H](C(=O)C=C4[C@@]5(C)C=C(C#N)C(=O)C(C)(C)[C@@H]5CC[C@]43C)[C@@H]2C1 | 30 | 26.7 | Dose-dependent effect | 49.2 | 0 | Dose-dependent effect | Dose-dependent effect | Dose-dependent effect | 60.8 | Active | inactive | inactive | > 90 | inactive | inactive | – | – | –
2 | Active | Active | COC(=O)[C@]12CCC(C)(C)C[C@H]1[C@H]1C(=O)C=C3[C@@]4(C)C=C(C#N)C(=O)C(C)(C)[C@@H]4CC[C@@]3(C)[C@]1(C)CC2 [BARDOXOLONE METHYL] | – | – | – | – | – | – | – | – | – | – | – | – | – | – | – | Active | Active | Non-toxic
